18 compounds from ChEMBL document CHEMBL4004793, “Spoxazomicin D and Oxachelin C, Potent Neuroprotective Carboxamides from the Appalachian Coal Fire-Associated Isolate Streptomyces sp. RM-14-6” (J Nat Prod, 2017) can be followed below.

The subject of one test is Escherichia coli. Briefly: Antibacterial activity against Escherichia coli NRRL B-3708 up to 60 uM after 16 to 48 hrs. The class given is functional. In a few lines: (§1)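 MIC determined after 16−48 h incubation, in triplicate, following earlier published protocols; kanamycin and ampicillin as positive controls for bacteria, amphotericin B for S. cerevisiae. S. aureus, S. enterica and S. cerevisiae strains from ATCC.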

Test [1] deals with A549. Kind of test: Cytotoxicity against human A549 cells assessed as decrease in cell viability up to 20 uM after 48 hrs by resazurin assay. The test is classed as functional, cell-based. In short, it runs like this: (§2)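 A549 non-small-cell lung cells from ATCC, run in triplicate following earlier published protocols; actinomycin D as positive control.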
On the technique in general: Alamar Blue is a resazurin reagent that responds to reducing activity.

Test [2] has as its system Micrococcus luteus. Kind of test: Antibacterial activity against Micrococcus luteus NRRL B-287 up to 60 uM after 16 to 48 hrs. The test is classed as functional. In short, it runs like this:
as §1

The test system of test [3] is Staphylococcus aureus. Briefly: Antibacterial activity against Staphylococcus aureus ATCC 6538 up to 60 uM after 16 to 48 hrs. The class given is functional. In short, it runs like this: as §1
Test [4] relates to Hippocampal neurone. Kind of test: Neuroprotective activity against EtOH-induced damage in Sprague-Dawley rat hippocampal neuron after 48 hrs by propidium iodide uptake assay. The class given is functional, cell-based. In short, it runs like this: (§3)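 Organotypic hippocampal slices from 8-day-old Sprague−Dawley rats in medium with 3.74 μM propidium iodide, with or without 100 mM EtOH plus test agent at varied concentrations, 48 h. Slices then imaged for propidium iodide uptake intensity as a marker of cell damage; post hoc statistical comparison vs control and vs EtOH.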

The subject of test [5] is Saccharomyces cerevisiae. Briefly: Antifungal activity against Saccharomyces cerevisiae ATCC 204508 up to 60 uM after 16 to 48 hrs. The class given is functional. In a few lines: as §1
In test [6] the test system is Salmonella enterica. Briefly: Antibacterial activity against Salmonella enterica ATCC 10708 up to 60 uM after 16 to 48 hrs. The class given is functional. In a few lines:
as §1

For a further test, the system named is HEK293. Kind of test: Modulation of unfolded protein response in HEK293 cells after 48 hrs by ASGR-Cluc secretion assay. Conditions: Homo sapiens.
Test [7] concerns Micrococcus luteus. Briefly: Antibacterial activity against Micrococcus luteus NRRL B-287 after 16 to 48 hrs. The class given is functional. In short, it runs like this:
as §1

Test [8] has as its system A549. Kind of test: Cytotoxicity against human A549 cells assessed as decrease in cell viability after 48 hrs by resazurin assay. The class given is functional, cell-based. In short, it runs like this:
as §2

In test [9] the test system is Salmonella enterica. Briefly: Antibacterial activity against Salmonella enterica ATCC 10708 after 16 to 48 hrs. The class given is functional. In short, it runs like this:
as §1

The test system of test [10] is Staphylococcus aureus. Kind of test: Antibacterial activity against Staphylococcus aureus ATCC 6538 after 16 to 48 hrs. The class given is functional. In short, it runs like this: as §1
The test system of test [11] is Saccharomyces cerevisiae. Kind of test: Antifungal activity against Saccharomyces cerevisiae ATCC 204508 after 16 to 48 hrs. The test is classed as functional. In short, it runs like this:
as §1

Test [12] has as its system Hippocampal neurone. Kind of test: Neuroprotective activity against EtOH-induced damage in Sprague-Dawley rat hippocampal neuron at 0.01 uM after 48 hrs by propidium iodide uptake assay. The test is classed as functional, cell-based. In a few lines: as §3
Test [13] deals with Hippocampal neurone. Kind of test: Neuroprotective activity against EtOH-induced damage in Sprague-Dawley rat hippocampal neuron at 0.01 to 0.10 uM after 48 hrs by propidium iodide uptake assay. The class given is functional, cell-based. In a few lines:
as §3

pEC50, pIC50: −log10 of the molar value. In brackets after ≈: the same amount, converted by molar mass. Activity calls are given as the source filed them. No cut-off for these calls is given here.

For the compound `OC[C@@H]1COC(c2ccccc2O)=N1`, the outcome with Escherichia coli, with A549 [1], in the test on Micrococcus luteus [2], in the test on Staphylococcus aureus [3], in the test on Hippocampal neurone [4] and in the test with Saccharomyces cerevisiae [5] was inactive. The result in the test on Salmonella enterica [6] was inactive.
Take `CO[C@H]1CC[C@H](O[C@@H]2C[C@@H]([C@@H](C)/C=C(\C)C(=O)[C@H](C)C[C@H](C)C(=O)O)O[C@@]3(CC[C@@](C)([C@H]4CC[C@@H](C)[C@@]5(O[C@@H]([C@H]6O[C@@](O)(CO)[C@H](C)C[C@@H]6C)C[C@@H]5C)O4)O3)[C@@H]2C)O[C@@H]1C`: the pEC50 in the test on HEK293 is 7.42. The minimum inhibitory concentration (MIC) with Micrococcus luteus [7] (Micrococcus luteus, NRRL B-287, read-out: MIC) lay within 0.1 to 3 µM (≈ 0.0851 to 2.55 µg/mL); in the test with Salmonella enterica [9] (Salmonella enterica, ATCC 10708, read-out: MIC) it was 0.1 to 3 µM (≈ 0.0851 to 2.55 µg/mL); with Staphylococcus aureus [10] (Staphylococcus aureus, ATCC 6538, read-out: MIC), 0.1 to 3 µM (≈ 0.0851 to 2.55 µg/mL); in the test on Saccharomyces cerevisiae [11], 0.1 to 3 µM. In addition, the pIC50 in the test on A549 [8] (Homo sapiens, A549, 48 h) is 5.92.
Regarding `CC(C)C[C@@H]1NC(=O)[C@H]2C[C@@H](O)CN2C1=O`, the outcome with Escherichia coli, in the test with A549 [1], with Micrococcus luteus [2], in the test on Staphylococcus aureus [3], in the test with Saccharomyces cerevisiae [5] and with Salmonella enterica [6] was inactive.
Take `CO[C@H]1CC[C@H](O[C@@H]2C[C@@H]([C@@H](C)/C=C(\C)C(=O)[C@H](C)C[C@H](C)C(=O)[O-])O[C@@]3(CC[C@@](C)([C@H]4CC[C@@H](C)[C@@]5(O[C@@H]([C@H]6O[C@@](O)(CO)[C@H](C)C[C@@H]6C)C[C@@H]5C)O4)O3)[C@@H]2C)O[C@@H]1C.[Na+]`: the pEC50 with HEK293 is 6.96. Further, the MIC against Micrococcus luteus [7] was in the range of 0.1 to 3 µM; in the test on Salmonella enterica [9], 0.1 to 3 µM; with Staphylococcus aureus [10], 0.1 to 3 µM; in the test with Saccharomyces cerevisiae [11] (Saccharomyces cerevisiae, ATCC 204508, read-out: MIC) it was 0.1 to 3 µM. For the same compound, the pIC50 in the test on A549 [8] (a549) was 5.72.
As to `C[C@@H](CO)NC(=O)c1ccccc1O`, the outcome in the test on Escherichia coli, in the test on A549 [1], in the test on Micrococcus luteus [2], in the test on Staphylococcus aureus [3], in the test with Saccharomyces cerevisiae [5] and in the test on Salmonella enterica [6] was inactive.
As to `NC(=O)c1ccc[nH]1`, the result with Escherichia coli, in the test on A549 [1], in the test on Micrococcus luteus [2], in the test on Staphylococcus aureus [3], with Saccharomyces cerevisiae [5] and with Salmonella enterica [6] was inactive.
In the case of `O=C(NC(CO)CO)c1ccccc1O`, the outcome in the test with Escherichia coli, in the test on A549 [1], in the test on Micrococcus luteus [2], in the test on Staphylococcus aureus [3], in the test with Saccharomyces cerevisiae [5] and in the test on Salmonella enterica [6] was inactive.
`NC(=O)[C@@H]1COC(c2ccccc2O)=N1`: the outcome with Escherichia coli, with A549 [1], with Micrococcus luteus [2], in the test on Staphylococcus aureus [3], with Saccharomyces cerevisiae [5] and in the test on Salmonella enterica [6] was inactive. For the same compound, in the test with Hippocampal neurone [12], the result was Active.
Regarding `N[C@@H](COC(=O)c1ccccc1O)C(=O)N[C@@H](CO)C(=O)N[C@H](CCCN(O)C=O)C(=O)NCCC(=O)N[C@@H]1CCCN(O)C1=O`, the result with Escherichia coli, in the test with A549 [1], in the test with Micrococcus luteus [2], with Staphylococcus aureus [3], in the test on Saccharomyces cerevisiae [5] and with Salmonella enterica [6] was inactive. For the same compound, the result with Hippocampal neurone [13] was Active.
Consider `CC1=CC(=O)C[C@]2(C)CC[C@@H](C(C)(C)O)C[C@@H]12`, for which the result in the test with Escherichia coli, in the test on Micrococcus luteus [2], in the test with Staphylococcus aureus [3], in the test on Saccharomyces cerevisiae [5] and with Salmonella enterica [6] was inactive.
On to `C[C@H](CO)NC(=O)c1ccccc1O`, for which the result in the test with Escherichia coli, in the test with A549 [1], with Micrococcus luteus [2], in the test on Staphylococcus aureus [3], in the test on Saccharomyces cerevisiae [5] and in the test on Salmonella enterica [6] was inactive.
Turning to `NC(=O)c1ccccc1O`, the result in the test with Escherichia coli, with A549 [1], in the test with Micrococcus luteus [2], with Staphylococcus aureus [3], with Saccharomyces cerevisiae [5] and in the test with Salmonella enterica [6] was inactive.
Regarding `CC(=O)NCCc1ccc(O)cc1`, the result with Escherichia coli, in the test on A549 [1], in the test with Micrococcus luteus [2], in the test with Staphylococcus aureus [3], with Saccharomyces cerevisiae [5] and in the test with Salmonella enterica [6] was inactive.
For the compound `O=CN(O)CCC[C@@H](NC(=O)[C@H](CO)NC(=O)[C@H](CO)NC(=O)c1ccccc1O)C(=O)NCCC(=O)N[C@@H]1CCCN(O)C1=O`, the outcome in the test on Escherichia coli, in the test on A549 [1], with Micrococcus luteus [2], in the test on Staphylococcus aureus [3], with Hippocampal neurone [4] and in the test with Saccharomyces cerevisiae [5] was inactive. Further, the outcome with Salmonella enterica [6] was inactive.
On to `O=CN(O)CCC[C@@H](NC(=O)[C@H](CO)NC(=O)[C@@H]1COC(c2ccccc2O)=N1)C(=O)NCCC(=O)N[C@@H]1CCCN(O)C1=O`, for which the outcome in the test on Escherichia coli, in the test with A549 [1], in the test on Micrococcus luteus [2], with Staphylococcus aureus [3], with Hippocampal neurone [4] and in the test on Saccharomyces cerevisiae [5] was inactive. Further, the result in the test on Salmonella enterica [6] was inactive.
As to `COC(=O)C1COC(c2ccccc2O)=N1` (configuration not stated), the outcome in the test with Escherichia coli, with A549 [1], in the test with Micrococcus luteus [2], with Staphylococcus aureus [3], in the test on Saccharomyces cerevisiae [5] and with Salmonella enterica [6] was inactive.
For the compound `CNc1ccc(C(N)=O)cc1`, the outcome in the test with Escherichia coli, with A549 [1], in the test with Micrococcus luteus [2], with Staphylococcus aureus [3], with Saccharomyces cerevisiae [5] and in the test on Salmonella enterica [6] was inactive.
As for `NC(=O)Cc1ccccc1`, the outcome in the test with Escherichia coli, in the test with A549 [1], with Micrococcus luteus [2], with Staphylococcus aureus [3], with Saccharomyces cerevisiae [5] and in the test on Salmonella enterica [6] was inactive.

The term pEC50 denotes −log10 of the EC50, conventionally taken in molar units. The term MIC denotes the lowest concentration that inhibits growth of the organism. By pIC50 is commonly meant the IC50 on a negative log10 scale, so that one unit is a factor of ten.
